Assay results: paper PMC3217223 (Bioorganic & Medicinal Chemistry, 2009)
Counter-ions that a name gives are not always drawn.

Columns and labels:
sindbis virus = assay type: cell-based; settings: microscopy and MTS assay
parainfluenza-3 virus = assay type: cell-based; settings: microscopy and MTS assay
[1] = tested on: vesicular stomatitis virus; assay type: cell-based
Reovirus-1 = assay type: cell-based; settings: microscopy and MTS assay
[2] = tested on: respiratory syncytial virus; assay type: cell-based; settings: microscopy and MTS assay
influenza virus A/H3N2 = assay type: cell-based, influenza virus A/Hong Kong/7/87 (H3N2); settings: influenza virus A/H3N2 (A/Hong Kong/7/87); microscopy and MTS assay
[3] = tested on: herpes simplex virus type 1; assay type: cell-based; settings: microscopy and MTS assay
influenza virus A/H1N1 = assay type: cell-based, influenza virus A/Puerto Rico/8/34 (H1N1); settings: influenza virus A/H1N1 (A/Puerto Rico/8/34); microscopy and MTS assay
vaccinia virus = assay type: cell-based
NMDA receptors = assay type: cell-based; settings: cerebellar granule neurons, glutamate or NMDA 100 μM + glycine 10 μM
influenza virus B = assay type: cell-based, influenza virus B/Hong Kong/5/72; settings: influenza virus B (B/Hong Kong/5/72); microscopy and MTS assay
[4] = tested on: bloodstream form T. brucei (strain 427); experiment: T. brucei culturing and drug test; assay type: cell-based, Trypanosoma brucei; settings: at concentrations up to 5 mg mL^−1
Outline: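 Parasites were kept at 37 °C in modified Iscove's medium (pH 7.4) and grown for 48 h with a range of test compound concentrations. Cell density at each concentration was counted by hemocytometer and expressed as percent of untreated control growth. Concentrations giving 50% and 90% growth inhibition (IC₅₀, IC₉₀) were determined. Run in triplicate.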

Coxsackievirus B4 = assay type: cell-based; settings: microscopy and MTS assay
[5] = tested on: herpes simplex virus type 2; assay type: cell-based; settings: microscopy and MTS assay
Punta Toro virus = assay type: cell-based; settings: microscopy and MTS assay
feline coronavirus = assay type: cell-based; settings: microscopy and MTS assay

Row | Structure (SMILES) | Antiviral activity (sindbis virus) | Antiviral activity (parainfluenza-3 virus) | Antiviral activity [1] | Antiviral activity (Reovirus-1) | Antiviral activity [2] | Antiviral activity (influenza virus A/H3N2) | Antiviral activity [3] | Antiviral activity (influenza virus A/H1N1) | Antiviral activity (vaccinia virus) | NMDA receptor antagonism (in words) (NMDA receptors) | Antiviral activity (influenza virus B) | Trypanocidal activity (in words) [4] | Antiviral activity (Coxsackievirus B4) | Antiviral activity [5] | Antiviral activity (Punta Toro virus) | Antiviral activity (feline coronavirus)
1 | CNC12CC3CC(CC(C3)O1)C2 [Compound 4, N-Methyl(2-oxaadamant-1-yl)amine hydrochloride] | None of the tested compounds displayed activity | None of the tested compounds displayed activity | None of the tested compounds displayed activity | None of the tested compounds displayed activity | None of the tested compounds displayed activity | none of the compounds was found to be active | None of the tested compounds displayed activity | none of the compounds was found to be active | None of the tested compounds displayed activity | inactive | none of the compounds was found to be active | no activity | None of the tested compounds displayed activity | None of the tested compounds displayed activity | None of the tested compounds displayed activity | None of the tested compounds displayed activity
2 | NC12CC3CC(CC(C3)O1)C2 [Compound 7, (2-Oxaadamant-1-yl)amine hydrochloride] | None of the tested compounds displayed activity | None of the tested compounds displayed activity | None of the tested compounds displayed activity | None of the tested compounds displayed activity | None of the tested compounds displayed activity | none of the compounds was found to be active | None of the tested compounds displayed activity | none of the compounds was found to be active | None of the tested compounds displayed activity | inactive | none of the compounds was found to be active | no activity | None of the tested compounds displayed activity | None of the tested compounds displayed activity | None of the tested compounds displayed activity | None of the tested compounds displayed activity
